This passage reports inhibition, Activity and IC50 results from ChEMBL document CHEMBL3351692, “Discovery and optimization of 1,3,5-trisubstituted pyrazolines as potent and highly selective allosteric inhibitors of protein kinase C-ζ” (J Med Chem, 2014).

In data set [1] the target is Protein kinase C gamma type (Homo sapiens) (UniProt P05129). The data set can be described thus: Inhibition of human PKCgamma at 10 uM relative to control.
The next data set has as its system RAW264.7. The data set is described as follows: Cytotoxicity against mouse RAW264.7 cells assessed as living cells at 7.5 uM by MTT assay. The data set is classed as cell-based. The note with it: raw264.7, 7.5 µM. The procedure, abridged: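 RAW 264.7 macrophages: MTT viability assay run in parallel with each nitrite (Griess) experiment, same cell line and same compound treatment conditions.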

Data set [2] deals with T1, Protein kinase C zeta type (Homo sapiens) (UniProt Q05513).
T1 sequence (whole entry): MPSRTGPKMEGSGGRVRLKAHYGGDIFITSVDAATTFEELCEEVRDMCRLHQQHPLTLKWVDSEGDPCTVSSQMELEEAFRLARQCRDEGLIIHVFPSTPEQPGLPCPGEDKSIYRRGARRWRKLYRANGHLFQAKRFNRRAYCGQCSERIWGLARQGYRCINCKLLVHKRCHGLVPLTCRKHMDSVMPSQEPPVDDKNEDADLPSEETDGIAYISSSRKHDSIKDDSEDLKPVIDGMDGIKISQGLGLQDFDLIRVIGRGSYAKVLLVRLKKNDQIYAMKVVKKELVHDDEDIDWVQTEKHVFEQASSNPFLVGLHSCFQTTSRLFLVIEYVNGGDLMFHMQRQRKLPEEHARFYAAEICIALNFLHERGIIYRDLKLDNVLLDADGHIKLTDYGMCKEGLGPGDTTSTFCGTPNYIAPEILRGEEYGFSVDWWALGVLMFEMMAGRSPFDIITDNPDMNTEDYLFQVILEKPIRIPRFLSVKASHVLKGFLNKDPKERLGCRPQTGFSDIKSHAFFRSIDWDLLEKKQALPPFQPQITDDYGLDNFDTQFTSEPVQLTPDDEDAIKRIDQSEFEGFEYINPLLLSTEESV
The data set can be described thus: Inhibition of PKCzeta (unknown origin) expressed in HEK293 cells assessed as reduction in specific activity for 6 hrs after 30 mins IGF-I stimulation by in serum free medium. Type of data set: cell-based. The procedure, abridged: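 HEK293 cells transfected at 80% confluency with GST-PKCζ wild-type or V297L mutant plasmids. Next day switched to DMEM with 0.1% FCS and compound or DMSO for 6 h, then IGF-I 50 ng/mL final for 30 min at 37 °C. Lysed; GST-PKCζ pulled down on glutathione beads and eluted. 50 ng per reaction assayed for kinase activity with myelin basic protein as substrate. Triplicate treatments, two independent experiments.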

In data set [3] the target is Protein kinase C alpha type (Homo sapiens) (UniProt P17252). The data set can be described thus: Inhibition of human PKCalpha at 10 uM relative to control.
Data set [4] deals with Protein kinase C epsilon type (Homo sapiens) (UniProt Q02156). The data set can be described thus: Inhibition of human PKCepsilon at 10 uM relative to control.
Data set [5] concerns the target Protein kinase C delta type (Homo sapiens) (UniProt Q05655). The data set is described as follows: Inhibition of human PKCdelta at 10 uM relative to control.
The test system of a further data set is U-937. The data set is described as follows: Inhibition of Thr410 phosphorylation in serum-starved human U937 cells at 5 to 10 uM by immunoblotting analysis. On the technique in general: In western blotting, separated proteins are transferred to a membrane and probed.
Data set [6] has as its target cAMP-dependent protein kinase catalytic subunit alpha (Homo sapiens) (UniProt P17612). The data set is described as follows: Inhibition of human PKA at 10 uM relative to control.
Data set [7] has as its target Ribosomal protein S6 kinase beta-1 (Homo sapiens) (UniProt P23443). The data set is described as follows: Inhibition of human p70S6K at 10 uM relative to control.
For data set [8], the target named is Ribosomal protein S6 kinase alpha-5 (Homo sapiens) (UniProt O75582). The data set is described as follows: Inhibition of human MSK1 at 10 uM relative to control.
Data set [9] deals with Protein kinase C beta type (Homo sapiens) (UniProt P05771). The data set is described as follows: Inhibition of human PKCbeta1 at 10 uM relative to control.
Data set [10] concerns the target T1, Protein kinase C zeta type (Homo sapiens). The data set can be described thus: Inhibition of PKCzeta in serum-starved human U937 cells assessed as inhibition of TNFalpha-stimulated activation loop phosphorylation at 2.5 to 5 uM by immunoblotting analysis. Type of data set: cell-based. The following applies: U-937. In a few lines: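 U937 cells in RPMI/10% FBS, serum-starved 24 h, treated with compound or DMSO for 1 h, then TNFα 50 ng/mL for 30 min. Whole-cell lysates separated by SDS–PAGE (10% gel) and immunoblotted for phospho-PKCζ/λ (Thr410/403), with β-actin as loading control. Near-infrared detection. Two separate experiments.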

The target of data set [11] is Ribosomal protein S6 kinase alpha-1 (Homo sapiens) (UniProt Q15418). The data set can be described thus: Inhibition of human RSK1 at 10 uM relative to control.
Data set [12] concerns the target T2, Nitric oxide synthase, inducible (Mus musculus) (UniProt P29477).
T2 sequence (whole entry): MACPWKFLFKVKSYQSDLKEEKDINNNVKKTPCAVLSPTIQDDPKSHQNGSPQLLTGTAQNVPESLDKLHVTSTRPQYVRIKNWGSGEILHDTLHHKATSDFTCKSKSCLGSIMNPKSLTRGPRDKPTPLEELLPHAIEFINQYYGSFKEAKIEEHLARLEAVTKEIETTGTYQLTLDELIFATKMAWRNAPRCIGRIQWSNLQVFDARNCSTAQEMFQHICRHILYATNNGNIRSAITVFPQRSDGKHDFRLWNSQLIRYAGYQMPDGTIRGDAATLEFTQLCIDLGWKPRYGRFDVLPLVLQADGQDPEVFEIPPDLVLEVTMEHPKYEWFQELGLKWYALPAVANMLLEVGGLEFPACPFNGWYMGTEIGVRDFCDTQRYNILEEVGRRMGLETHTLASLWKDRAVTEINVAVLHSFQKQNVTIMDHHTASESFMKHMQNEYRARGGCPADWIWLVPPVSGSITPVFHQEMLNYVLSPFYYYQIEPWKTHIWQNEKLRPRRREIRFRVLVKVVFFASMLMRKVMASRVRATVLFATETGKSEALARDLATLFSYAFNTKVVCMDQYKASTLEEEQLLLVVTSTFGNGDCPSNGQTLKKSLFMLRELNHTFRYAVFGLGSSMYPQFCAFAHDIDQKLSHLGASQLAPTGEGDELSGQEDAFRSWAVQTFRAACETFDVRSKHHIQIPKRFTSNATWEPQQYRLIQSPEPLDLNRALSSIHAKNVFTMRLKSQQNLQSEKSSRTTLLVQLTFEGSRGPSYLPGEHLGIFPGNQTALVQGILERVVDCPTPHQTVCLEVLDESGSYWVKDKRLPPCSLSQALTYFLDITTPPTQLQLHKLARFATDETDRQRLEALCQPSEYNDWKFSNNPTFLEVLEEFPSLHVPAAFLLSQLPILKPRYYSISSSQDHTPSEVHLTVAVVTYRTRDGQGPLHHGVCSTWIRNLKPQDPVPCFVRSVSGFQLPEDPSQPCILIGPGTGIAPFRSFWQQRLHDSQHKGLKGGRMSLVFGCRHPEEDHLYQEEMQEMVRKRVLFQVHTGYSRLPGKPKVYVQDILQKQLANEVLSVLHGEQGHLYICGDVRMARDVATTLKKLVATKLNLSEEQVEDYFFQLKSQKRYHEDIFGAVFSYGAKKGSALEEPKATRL
The data set is described as follows: Inhibition of iNOS induction in mouse RAW264.7 cells assessed as NO production at 7.5 uM. The data set is classed as cell-based. The procedure, abridged: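 RAW 264.7 cells seeded at 8 × 10⁴ per well in DMEM/10% FBS and grown 2 days. Then exposed to LPS with compound or DMSO for 20 h. Supernatant nitrite measured by Griess reaction (sulfanilamide/NED) at 550 nm minus 620 nm background, quantified against a sodium nitrite standard curve. At least four experiments in triplicate.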

For data set [13], the target named is Serine/threonine-protein kinase Sgk1 (Homo sapiens) (UniProt O00141). The data set can be described thus: Inhibition of human SGK1 at 10 uM relative to control.
Data set [14] addresses T3, Protein kinase C zeta type (Homo sapiens, UniProt Q05513).
T3 sequence (Q05513 whole entry): T1 sequence (whole entry)
The data set can be described thus: Inhibition of human PKCzeta assessed as phosphorylation reaction after 4 mins incubation by cell-free assay.

Data set [15] concerns the target 3-phosphoinositide-dependent protein kinase 1 (Homo sapiens) (UniProt O15530). The data set is described as follows: Inhibition of human PDK1 at 10 uM relative to control.
Data set [16] concerns the target Protein kinase C eta type (Homo sapiens) (UniProt P24723). The data set can be described thus: Inhibition of human PKCeta at 10 uM relative to control.
Data set [17] has as its target Protein kinase C theta type (Homo sapiens) (UniProt Q04759). The data set is described as follows: Inhibition of human PKCtheta at 10 uM relative to control.
Data set [18] concerns the target T3, Protein kinase C zeta type. The data set can be described thus: Inhibition of PKCzeta in human U937 cells assessed as inhibition of TNFalpha-induced NF-kappaB activation by reporter gene assay. Type of data set: cell-based, U-937.

Each structure is given as a SMILES string. Active and inactive are the calls of the source. The calls are words filed in the database; no cut-off is given here.

Sequence of Ribosomal protein S6 kinase alpha-5 (Homo sapiens) (O75582 whole entry, looked up): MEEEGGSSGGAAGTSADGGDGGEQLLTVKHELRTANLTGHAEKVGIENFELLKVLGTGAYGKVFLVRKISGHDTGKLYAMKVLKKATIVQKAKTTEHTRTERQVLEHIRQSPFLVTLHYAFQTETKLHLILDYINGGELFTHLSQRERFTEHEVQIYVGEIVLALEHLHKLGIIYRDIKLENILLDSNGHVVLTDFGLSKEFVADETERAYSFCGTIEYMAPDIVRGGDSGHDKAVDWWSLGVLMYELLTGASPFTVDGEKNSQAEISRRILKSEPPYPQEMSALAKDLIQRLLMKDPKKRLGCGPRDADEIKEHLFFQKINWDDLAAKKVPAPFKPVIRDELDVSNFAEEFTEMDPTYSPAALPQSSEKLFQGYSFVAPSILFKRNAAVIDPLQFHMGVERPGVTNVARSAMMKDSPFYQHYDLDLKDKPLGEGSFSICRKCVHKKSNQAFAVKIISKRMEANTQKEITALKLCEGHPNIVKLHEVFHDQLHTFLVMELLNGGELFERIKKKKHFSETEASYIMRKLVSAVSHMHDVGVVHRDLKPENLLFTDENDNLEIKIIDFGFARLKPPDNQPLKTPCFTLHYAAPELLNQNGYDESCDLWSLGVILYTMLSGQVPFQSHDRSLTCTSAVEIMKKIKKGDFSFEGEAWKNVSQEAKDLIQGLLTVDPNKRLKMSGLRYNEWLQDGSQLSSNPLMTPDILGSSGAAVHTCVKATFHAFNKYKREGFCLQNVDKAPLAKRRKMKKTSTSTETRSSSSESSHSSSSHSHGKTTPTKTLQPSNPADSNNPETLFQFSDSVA
Sequence of Protein kinase C eta type (Homo sapiens) (P24723 whole entry): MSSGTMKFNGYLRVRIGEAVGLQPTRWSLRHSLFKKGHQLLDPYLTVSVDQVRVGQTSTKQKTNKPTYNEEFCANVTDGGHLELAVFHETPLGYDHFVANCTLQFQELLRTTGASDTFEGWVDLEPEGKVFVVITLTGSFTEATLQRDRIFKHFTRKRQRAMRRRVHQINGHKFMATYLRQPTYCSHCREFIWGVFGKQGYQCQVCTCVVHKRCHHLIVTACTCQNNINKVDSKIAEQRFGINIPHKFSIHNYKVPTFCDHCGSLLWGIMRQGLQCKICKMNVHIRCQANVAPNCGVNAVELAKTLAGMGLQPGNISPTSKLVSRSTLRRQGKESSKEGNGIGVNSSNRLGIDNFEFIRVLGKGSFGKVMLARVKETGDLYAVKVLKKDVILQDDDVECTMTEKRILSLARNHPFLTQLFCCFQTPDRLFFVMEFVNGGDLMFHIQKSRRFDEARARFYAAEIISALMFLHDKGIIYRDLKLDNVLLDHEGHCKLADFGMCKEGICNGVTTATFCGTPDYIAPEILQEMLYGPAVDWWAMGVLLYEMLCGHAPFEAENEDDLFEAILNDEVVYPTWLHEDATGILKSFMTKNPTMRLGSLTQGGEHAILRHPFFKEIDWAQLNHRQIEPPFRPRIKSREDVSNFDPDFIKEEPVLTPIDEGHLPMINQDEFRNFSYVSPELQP
Sequence of Serine/threonine-protein kinase Sgk1 (Homo sapiens) (O00141 whole entry): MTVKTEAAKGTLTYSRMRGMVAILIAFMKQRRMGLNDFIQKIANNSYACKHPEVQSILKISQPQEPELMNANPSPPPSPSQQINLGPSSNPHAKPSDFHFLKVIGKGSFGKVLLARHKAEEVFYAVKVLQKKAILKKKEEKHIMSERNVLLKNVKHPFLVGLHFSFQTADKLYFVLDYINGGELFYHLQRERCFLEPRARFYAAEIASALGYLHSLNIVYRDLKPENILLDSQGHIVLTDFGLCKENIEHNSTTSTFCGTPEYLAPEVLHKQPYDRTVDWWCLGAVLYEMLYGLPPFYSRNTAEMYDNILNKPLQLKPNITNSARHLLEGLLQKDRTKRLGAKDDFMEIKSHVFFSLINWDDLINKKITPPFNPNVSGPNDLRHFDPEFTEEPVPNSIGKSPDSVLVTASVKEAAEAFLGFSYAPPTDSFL
Sequence of Protein kinase C epsilon type (Homo sapiens) (Q02156 whole entry): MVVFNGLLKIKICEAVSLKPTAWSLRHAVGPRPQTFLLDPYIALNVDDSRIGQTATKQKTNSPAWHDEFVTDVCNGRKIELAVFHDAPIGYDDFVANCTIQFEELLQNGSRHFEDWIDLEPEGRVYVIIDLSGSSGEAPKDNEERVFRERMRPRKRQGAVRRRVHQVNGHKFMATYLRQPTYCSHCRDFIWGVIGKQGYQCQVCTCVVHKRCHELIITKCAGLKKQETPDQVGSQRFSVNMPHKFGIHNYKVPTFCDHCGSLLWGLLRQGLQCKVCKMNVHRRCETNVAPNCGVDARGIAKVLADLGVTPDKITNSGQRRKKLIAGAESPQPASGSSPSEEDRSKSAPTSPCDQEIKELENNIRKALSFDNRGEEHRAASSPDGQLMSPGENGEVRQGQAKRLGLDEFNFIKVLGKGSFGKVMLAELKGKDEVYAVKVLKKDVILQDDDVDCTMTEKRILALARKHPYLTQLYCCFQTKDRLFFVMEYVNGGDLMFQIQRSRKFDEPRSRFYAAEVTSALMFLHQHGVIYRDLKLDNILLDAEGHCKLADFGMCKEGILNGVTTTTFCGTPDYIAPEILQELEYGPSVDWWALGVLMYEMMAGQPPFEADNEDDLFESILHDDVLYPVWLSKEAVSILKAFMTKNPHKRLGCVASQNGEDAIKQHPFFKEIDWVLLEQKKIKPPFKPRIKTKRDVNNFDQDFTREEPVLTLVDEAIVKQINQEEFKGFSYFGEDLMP
Sequence of Protein kinase C delta type (Homo sapiens) (Q05655 whole entry, looked up): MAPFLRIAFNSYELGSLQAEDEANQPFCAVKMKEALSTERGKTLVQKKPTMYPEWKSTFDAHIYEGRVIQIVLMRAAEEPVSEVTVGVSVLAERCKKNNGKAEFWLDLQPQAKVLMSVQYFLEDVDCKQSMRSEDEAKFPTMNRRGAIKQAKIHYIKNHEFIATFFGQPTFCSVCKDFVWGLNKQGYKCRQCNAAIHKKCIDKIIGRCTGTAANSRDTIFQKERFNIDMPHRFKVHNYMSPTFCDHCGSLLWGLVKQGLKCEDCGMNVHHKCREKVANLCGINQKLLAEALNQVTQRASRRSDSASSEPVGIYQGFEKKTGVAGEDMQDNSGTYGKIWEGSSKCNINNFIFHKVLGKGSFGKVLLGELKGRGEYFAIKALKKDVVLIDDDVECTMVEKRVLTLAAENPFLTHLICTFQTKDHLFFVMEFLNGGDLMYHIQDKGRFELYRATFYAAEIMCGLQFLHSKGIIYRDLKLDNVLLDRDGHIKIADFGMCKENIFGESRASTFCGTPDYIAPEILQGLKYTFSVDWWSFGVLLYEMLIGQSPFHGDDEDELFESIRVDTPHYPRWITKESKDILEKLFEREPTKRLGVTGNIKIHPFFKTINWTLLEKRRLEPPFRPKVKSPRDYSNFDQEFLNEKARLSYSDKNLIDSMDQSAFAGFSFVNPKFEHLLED

As a reminder, the inhibition is how much of the control response was suppressed. By IC50 is commonly meant the point on the concentration scale where inhibition reaches its midpoint. For `CC(C)(C)C1=NN(c2cccc(Cl)c2)C(c2ccc(F)c(O)c2)C1` (stereo not given), the inhibition was 6% in [1]; “Dose-dependent effect” in data set [2]; 4% in [3]; 3% in data set [11]; 74% in [12]; 18% in [13]. This compound gave an inhibition in [15] of 8%. Further, the Activity result in the data set with RAW264.7 was “Non-toxic”. Also, the inhibition result in data set [4], in data set [5], in [6], in data set [7], in [8] and in data set [9] was “inactive” throughout. The inhibition result in [16] and in [17] was “inactive” throughout. Also, the inhibition result (in the data set with U-937; in [10]) was “Active” in each case. The half-inhibitory concentration (IC50) in [14] turned out to be 0.3 µM; in data set [18] it was 2.5 µM.
